PMI act hi M6P: human PMI activators, high substrate, primary screen, biochemical, fluorescence intensity, near-saturating mannose 6-phosphate; Mannose-6-phosphate isomerase (Homo sapiens), P34949; coupled PMI enzyme assay, resazurin fluorescence, 20 min; active compounds read high; 1 = untreated enzyme, 0 = substrate-free blank; activation factor at 20 µM; actives 0.34% (n = 190,000);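 active = activation factor of 2 or more at 20 µM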
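Technique: Diaphorase-driven resazurin-to-resorufin fluorescence, excitation 544, emission 590 nm | Assay system: Human PMI in coupled enzyme assay | Times: Enzyme reaction with compound 20 min at room temperature | Medium: HEPES-buffered pH 7.4 with magnesium and detergent | Reagent: Mannose-6-phosphate 1.0 mM (near-saturating) plus 0.22 mM NADP+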
TNAP inh no acc: human TNAP enzyme inhibitors, primary screen, biochemical, luminescent, no phosphate acceptor, uHTS | Alkaline phosphatase, tissue-nonspecific isozyme (Homo sapiens), P05186 | purified TNAP, CDP-star luminescence, 30 min | inhibition, % at 20 µM | actives 0.26% (n = 200,000);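 active = tissue-nonspecific alkaline phosphatase inhibition above about 50% at 20 µM in the single-dose screen, limit read from the data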;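 note: 0% = DMSO negative control and 100% = EDTA positive control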
Target sequence (P05186 whole entry, looked up): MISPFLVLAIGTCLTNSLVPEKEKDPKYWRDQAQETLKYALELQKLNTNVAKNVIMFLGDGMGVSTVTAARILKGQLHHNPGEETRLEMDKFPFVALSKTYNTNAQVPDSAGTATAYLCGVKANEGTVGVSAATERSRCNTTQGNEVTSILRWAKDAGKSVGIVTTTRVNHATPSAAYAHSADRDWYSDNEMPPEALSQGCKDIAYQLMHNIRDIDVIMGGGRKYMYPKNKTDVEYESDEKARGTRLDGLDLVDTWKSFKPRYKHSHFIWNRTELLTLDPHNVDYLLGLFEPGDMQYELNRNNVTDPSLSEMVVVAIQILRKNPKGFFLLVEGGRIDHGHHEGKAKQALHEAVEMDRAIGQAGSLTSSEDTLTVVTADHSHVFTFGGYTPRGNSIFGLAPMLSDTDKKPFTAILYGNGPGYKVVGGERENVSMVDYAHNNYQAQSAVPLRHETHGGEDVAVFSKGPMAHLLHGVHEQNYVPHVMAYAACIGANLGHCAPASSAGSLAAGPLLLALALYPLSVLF
PMI activator: activators of human PMI, primary screen, biochemical, fluorescence intensity, near-Km mannose 6-phosphate; Mannose-6-phosphate isomerase (Homo sapiens), P34949; purified human PMI, coupled resazurin fluorescence, 20 min; active compounds read high; 1 = vehicle control, 0 substrate-free wells; activation factor at 20 µM; actives 0.005% (n = 190,000); AID 1214, 2008;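 active = activation factor of 2 or more at 20 µM, relative to plate controls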
TNAP act hiacc: TNAP activators at high phosphate acceptor level, primary screen, biochemical, luminescence, uHTS | purified TNAP, CDP-star luminescence, 1 M DEA, 30 min; active compounds read high; 0 = EDTA background, 1 = DMSO-only activity | activation factor at 20 µM | 200,000 tested, under 10 active | AID 1136, 2008;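 active = activation factor at least 2 at 20 µM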
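Measured by: Luminescent substrate turnover signal | Test system: Human TNAP | Input: TNAP 1/800 final | Dosing: 20 µM single point | Schedule: 30 min, room temperature | Controls: EDTA wells as negative control, DMSO wells as positive control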
TNAP inh hi DEA: human TNAP enzyme inhibitors, primary screen, biochemical, luminescent, high phosphate acceptor level, uHTS; Alkaline phosphatase, tissue-nonspecific isozyme (Homo sapiens), P05186; purified TNAP, CDP-star luminescence, 1 M DEA; inhibition, % at 20 µM; actives 0.03% (n = 200,000);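 active = over 50% inhibition of tissue-nonspecific alkaline phosphatase at 20 µM in the single-dose screen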;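 note: plate controls were DMSO wells for no effect and EDTA-quenched wells as full inhibition for full effect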
Numbers without * were called inactive; . = no result given. In the library only some 0.64% were active in any assay of this set; here they are far more common.

SMILES	PMI act hi M6P	TNAP inh no acc	PMI activator	TNAP act hiacc	TNAP inh hi DEA
Cc1cc(NC(=O)COC(=O)c2n[nH]c3ccccc23)no1	0.9	52*	1	1	-4
O=C(COc1ncnc2cc([N+](=O)[O-])ccc12)NCc1ccc2c(c1)OCO2	1	-1	1	1	0
Cc1cc[n+](CCC(=O)O)c2ccccc12	1.1	-7	1.1	1	1
Cc1cc(C)c2c(CC(=O)NCCc3ccccc3)coc2c1	1	-12	1	1.1	-5
CCCC(=O)n1nc(-c2ccccc2)nc1SC	0.9	49	1	1	-4
COC(=O)c1cc(-c2c[nH]c3ccccc23)n[nH]1	0.9	89*	0.9	1	0
CCOc1cc(/C=N/O)ccc1OS(=O)(=O)c1ccc(C)cc1	0.8	0	0.8	1	-1
CC(/C=C1\SC(=S)N(C(C(=O)O)C(C)C)C1=O)=C\c1ccccc1 (stereo not drawn)	1	-8	1	1	4
Cc1ccc(C(C)NC(=O)c2ccco2)cc1C (stereo not drawn)	1	-14	1	1.1	-8
Cc1cc(C(F)(F)F)nc(SCCN2CCOCC2)c1C#N	2.2*	-12	1.7	1	-3
O=C(c1ccc(F)cc1)c1cn[nH]c1-c1ccccc1O	0.9	56*	1	1	-2
CSc1nc(-c2ccccc2)nn1S(=O)(=O)c1ccc(Cl)cc1	1.1	2	1	1.1	-7
Cc1ccc(-c2cc(C(=O)N/N=C/c3ccco3)[nH]n2)cc1	0.9	87*	0.9	0.9	15
CN(C)c1ccc(/C=C(/C(=O)c2ccc(Cl)cc2Cl)n2cncn2)cc1	1	48	0.9	0.5	55*
Cc1ccc(C(=O)c2cn[nH]c2-c2ccccc2O)cc1	0.9	41	1.1	1.1	-5
COc1ccc(-c2cc(C(=O)NN)[nH]n2)cc1	1	93*	0.8	0.9	8
Cc1cccc2cc(C#N)c(N3CCN(C)CC3)nc12	0.9	-2	0.9	1	2
CSCc1cc(N2CCOCC2)nc(SCc2ccc(Cl)c(Cl)c2)n1	2*	-5	1.2	1	-3
NNc1ccccc1C(F)(F)F	3.1*	-26	2*	1	-3
Cc1ccc(/C=C2\CCCC3=C2NC(=S)NC3c2ccc(C)cc2)cc1 (stereo not drawn)	2*	6	1.6	0.9	9
COc1cccc(/C=C/C(=O)OCC(=O)NCC2CCCO2)c1OC (stereo not drawn)	0.9	7	0.9	1	0
Fc1ccc(N/N=C2/CC(c3ccccc3)Oc3ccccc32)c(F)c1 (stereo not drawn)	2.5*	-1	1.7	1	3
O=C(COC(=O)c1c2c(nc3ccccc13)CCN(Cc1ccccc1)C2)Nc1c(F)cccc1F	2*	-5	1.3	1	-2
O=c1cc(/N=C/c2coc3c(ccc4ccccc43)c2=O)[nH]c(=S)[nH]1	0.8	53*	1	0.8	24
Fc1ccc(/C=C2\CCCC3=C2Nc2ncnn2C3c2ccc(F)cc2)cc1 (stereo not drawn)	1	12	1.1	1	3
SMILES	PMI act hi M6P	TNAP inh no acc	PMI activator	TNAP act hiacc	TNAP inh hi DEA
CCN1C(=O)CS/C1=N\S(=O)(=O)c1ccc(C)cc1	0.9	-4	0.9	1	-1
CCc1ccc(N2CC(C(=O)N/N=C/c3cccc([N+](=O)[O-])c3)CC2=O)cc1 (stereo not drawn)	1	-3	1	1	-1
COc1ccc(-c2cc(-c3ccc(OC)cc3)[nH]n2)cc1	0.9	66*	1	1.1	-9
c1ccc(-c2cn3nc(-c4ccccc4)cnc3n2)cc1	2.6*	14	1.8	1	0
Cc1ccc(S(=O)(=O)NNc2ccccc2)c(C)c1	2.7*	4	1.7	1	-1
Oc1ccc(O)c(Cc2nc3ccccc3s2)c1	1	61*	1	1	1
CCOc1cc(C(c2c(C)[nH][nH]c2=O)c2c(C)[nH][nH]c2=O)ccc1OCc1ccc([N+](=O)[O-])cc1	0.8	-53	0.8	0.9	13
CCSc1nnc(NC(=O)COc2cccc3ccccc23)s1	1	3	1.1	1	-2
CCCSc1nc2cc(C)c(C)cc2n1CC(C)O (stereo not drawn)	2.3*	-10	1.6	1	-3
CCCCSc1nc(C)[nH]c1[N+](=O)[O-]	2*	-11	1.7	1	-2
CN(C)c1ccc(/C=C/c2ccc3c4ccccc4ccc3[n+]2-c2ccccc2)cc1	0.9	74*	1.1	0.3	69*
Cc1cc(=O)oc2n[nH]c(-c3ccccc3)c12	1.1	92*	1	1	1
CC(=O)Nc1cc(-c2ccc(Cl)cc2)[nH]n1	.	88*	.	1	-4
NNC(=O)c1cc(-c2ccco2)[nH]n1	1	75*	1	1	1
S=C(NCCc1ccccc1)Nc1cccc2cnccc12	0.4	53*	0.9	1	2
Cc1cc(C)c2nc(-c3ccccn3)cc(C(=O)NCc3ccco3)c2c1	1.4	-5	1.1	1	-4
CC(C)(C)c1nc2ccccc2c2nnc(SCC(=O)Nc3nc4ccccc4s3)n12	1	4	1	0.5	52*
C/C(=N/NC(=O)c1cccc(C)c1)c1c(O)cc(C)oc1=O	1.4	-2	1.3	1	-1
O=C(Nc1ccc(C(=O)N2CCOCC2)cc1)c1cccs1	1.2	-6	1.1	1.1	-9
CCOC(=O)c1cc(NC(=O)Nc2nc3ccccc3s2)c(C)nc1C	1	58*	0.9	1	3
Cc1ccc(C)c2[nH]c(=O)c(C(c3nnnn3C(C)(C)C)N3CC=C(c4ccc(F)cc4)CC3)cc12 (stereo not drawn)	1	15	0.9	1	-2
Cc1nnc2n(Cc3ccccc3)c(=O)c3c4c(sc3n12)CN(Cc1ccccc1)CC4	0.9	-1	0.9	1	-4
Nc1c(C(=O)Nc2nc3ccccc3s2)sc2nc(-c3cccs3)ccc12	0.9	10	0.9	0.9	6
CCCc1nn(-c2cc(Cl)ccc2OC)c2c1C(=O)CC(C)(C)C2	0.9	-4	0.9	1	-3
